# Data: ChEMBL document CHEMBL1773037, “Evaluation of superior BACE1 cleavage sequences containing unnatural amino acids” (Bioorg Med Chem, 2011)
# Calls of active or inactive are those of the source. No cut-off for these calls is given here. Non-standard residues stand in square brackets, D forms with d. Residues, ends and D or L forms follow the SMILES beside them. 2Thi = N[C@@H](Cc1cccs1)C(=O)O; Cha = N[C@@H](CC1CCCCC1)C(=O)O; Cit = NC(=O)NCCC[C@H](N)C(=O)O; Phg = N[C@H](C(=O)O)c1ccccc1; Tle = CC(C)(C)[C@H](N)C(=O)O; Nva = CCC[C@H](N)C(=O)O; Abu = CC[C@H](N)C(=O)O
# What was measured:
# [1] = target: Beta-secretase 1 (Homo sapiens) (UniProt P56817); assay: Activity of recombinant BACE assessed as substrate cleavage at 300 uM after 3 hrs by HPLC analysis
# Chain of Beta-secretase 1 (Homo sapiens) (P56817 whole entry, the tested form may be a part): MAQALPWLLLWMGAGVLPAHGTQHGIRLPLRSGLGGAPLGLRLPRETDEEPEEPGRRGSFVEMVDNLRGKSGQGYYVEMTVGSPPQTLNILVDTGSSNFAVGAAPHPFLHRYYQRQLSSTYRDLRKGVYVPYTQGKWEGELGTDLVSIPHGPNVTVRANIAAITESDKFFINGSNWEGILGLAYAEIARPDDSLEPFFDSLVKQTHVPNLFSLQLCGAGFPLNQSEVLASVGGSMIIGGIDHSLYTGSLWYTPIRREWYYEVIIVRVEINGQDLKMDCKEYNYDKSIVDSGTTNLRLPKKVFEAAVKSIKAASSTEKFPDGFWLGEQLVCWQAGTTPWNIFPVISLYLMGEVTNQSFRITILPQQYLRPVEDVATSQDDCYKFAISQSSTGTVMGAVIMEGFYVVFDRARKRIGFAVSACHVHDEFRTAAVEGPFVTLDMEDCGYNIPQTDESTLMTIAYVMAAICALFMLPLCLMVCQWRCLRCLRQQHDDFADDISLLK
# In short: (§1)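 Individually synthesized, purified substrates at 300 µM in 40 mM AcONa buffer, pH 4.5, 37 °C. rBACE1 used at 60 nM (P1, P4 substrates), 30 nM (P2, P3 substrates) or 10 nM (P1' substrates and the dodecapeptide). Aliquots taken at 0, 1 and 3 h, quenched with 7 M GuHCl, and the decrease in each substrate peak monitored by HPLC.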
# [2] = target: Beta-secretase 1 (Homo sapiens) (UniProt P56817); assay: Activity of recombinant BACE assessed as retention time of substrate by HPLC method
# [3] = target: Beta-secretase 1 (Homo sapiens) (UniProt P56817); assay: Activity of recombinant BACE assessed as retention time of C-terminal fragment by HPLC method
# [4] = target: Beta-secretase 1 (Homo sapiens) (UniProt P56817); assay: Activity of recombinant BACE assessed as retention time of N-terminal fragment by HPLC method
# [5] = target: Beta-secretase 1 (Homo sapiens) (UniProt P56817); assay: Activity of recombinant BACE assessed as substrate cleavage upto 3 hrs by HPLC analysis; in short: as §1
# [6] = target: Beta-secretase 1 (Homo sapiens) (UniProt P56817); assay: Activity of recombinant BACE assessed as substrate cleavage after 1 hr by HPLC analysis
SMILES,Activity [1],retention time [2],retention time [3],retention time [4],Activity [5],Activity [6]
CC[C@H](C)[C@H](N)C(=O)N[C@@H](CO)C(=O)N[C@@H](CCC(=O)O)C(=O)N[C@H](C(=O)N[C@@H](CC(N)=O)C(=O)N[C@@H](CCCNC(N)=O)C(=O)N[C@@H](CC(=O)O)C(=O)N[C@@H](C)C(=O)N[C@@H](CCC(=O)O)C(=O)N[C@@H](Cc1ccccc1)C(=O)N[C@@H](CCCNC(=N)N)C(=O)N[C@@H](Cc1cnc[nH]1)C(N)=O)C(C)C (H-ISEVN[Cit]DAEFRH-NH2),Active,0.344 h,0.217 h,,,
CC[C@H](C)[C@H](N)C(=O)N[C@@H](CO)C(=O)N[C@@H](CCC(=O)O)C(=O)N[C@H](C(=O)N[C@@H](CC(N)=O)C(=O)N[C@H](C(=O)N[C@@H](CC(=O)O)C(=O)N[C@@H](C)C(=O)N[C@@H](CCC(=O)O)C(=O)N[C@@H](Cc1ccccc1)C(=O)N[C@@H](CCCNC(=N)N)C(=O)N[C@@H](Cc1cnc[nH]1)C(N)=O)C(C)(C)C)C(C)C (H-ISEVN[Tle]DAEFRH-NH2),,0.479 h,0.217 h,,,
CC[C@H](C)[C@H](N)C(=O)N[C@@H](CO)C(=O)N[C@@H](CCC(=O)O)C(=O)N[C@H](C(=O)N[C@@H](CC(N)=O)C(=O)N[C@@H](Cc1cccs1)C(=O)N[C@@H](CC(=O)O)C(=O)N[C@@H](C)C(=O)N[C@@H](CCC(=O)O)C(=O)N[C@@H](Cc1ccccc1)C(=O)N[C@@H](CCCNC(=N)N)C(=O)N[C@@H](Cc1cnc[nH]1)C(N)=O)C(C)C (H-ISEVN[2Thi]DAEFRH-NH2),70%,0.483 h,0.217 h,0.429 h,,
CC[C@H](C)[C@H](N)C(=O)N[C@@H](CO)C(=O)N[C@@H](CCC(=O)O)C(=O)N[C@H](C(=O)N[C@@H](CC(N)=O)C(=O)N[C@@H](CC1CCCCC1)C(=O)N[C@@H](CC(=O)O)C(=O)N[C@@H](C)C(=O)N[C@@H](CCC(=O)O)C(=O)N[C@@H](Cc1ccccc1)C(=O)N[C@@H](CCCNC(=N)N)C(=O)N[C@@H](Cc1cnc[nH]1)C(N)=O)C(C)C (H-ISEVN[Cha]DAEFRH-NH2),,0.573 h,0.217 h,,,
CCC[C@H](NC(=O)[C@H](Cc1cccs1)NC(=O)[C@H](Cc1cccs1)NC(=O)[C@@H](NC(=O)[C@H](CCC(=O)O)NC(=O)[C@H](CO)NC(=O)[C@@H](N)[C@@H](C)CC)[C@@H](C)CC)C(=O)N[C@@H](C)C(=O)N[C@@H](CCC(=O)O)C(=O)N[C@@H](Cc1ccccc1)C(=O)N[C@@H](CCCNC(=N)N)C(=O)N[C@@H](Cc1cnc[nH]1)C(N)=O (H-ISEI[2Thi][2Thi][Nva]AEFRH-NH2),,0.658 h,,,90%,
CCC[C@H](NC(=O)[C@H](CC(N)=O)NC(=O)[C@@H](NC(=O)[C@H](CCC(=O)O)NC(=O)[C@H](CO)NC(=O)[C@@H](N)[C@@H](C)CC)C(C)C)C(=O)N[C@@H](CC(=O)O)C(=O)N[C@@H](C)C(=O)N[C@@H](CCC(=O)O)C(=O)N[C@@H](Cc1ccccc1)C(=O)N[C@@H](CCCNC(=N)N)C(=O)N[C@@H](Cc1cnc[nH]1)C(N)=O (H-ISEVN[Nva]DAEFRH-NH2),Active,0.45 h,0.217 h,,,
CC[C@H](C)[C@H](N)C(=O)N[C@@H](CO)C(=O)N[C@@H](CCC(=O)O)C(=O)N[C@H](C(=O)N[C@@H](CC(N)=O)C(=O)N[C@H](C(=O)N[C@@H](CC(=O)O)C(=O)N[C@@H](C)C(=O)N[C@@H](CCC(=O)O)C(=O)N[C@@H](Cc1ccccc1)C(=O)N[C@@H](CCCNC(=N)N)C(=O)N[C@@H](Cc1cnc[nH]1)C(N)=O)c1ccccc1)C(C)C (H-ISEVN[Phg]DAEFRH-NH2),Active,0.459 h,0.217 h,,,
CC[C@H](C)[C@H](N)C(=O)N[C@@H](CO)C(=O)N[C@@H](CCC(=O)O)C(=O)N[C@H](C(=O)N[C@@H](CC(N)=O)C(=O)N[C@@H](CC(C)C)C(=O)N[C@@H](CC(=O)O)C(=O)N[C@@H](C)C(=O)N[C@@H](CCC(=O)O)C(=O)N[C@@H](Cc1ccccc1)C(=O)N[C@@H](CCCNC(=N)N)C(=O)N[C@@H](Cc1cnc[nH]1)C(N)=O)C(C)C (H-ISEVNLDAEFRH-NH2),50%,0.487 h,0.217 h,0.429 h,10%,
CC[C@H](C)[C@H](N)C(=O)N[C@@H](CO)C(=O)N[C@@H](CCC(=O)O)C(=O)N[C@H](C(=O)N[C@@H](CC(N)=O)C(=O)N[C@@H](CC(C)C)C(=O)N[C@@H](CCSC)C(=O)N[C@@H](C)C(=O)N[C@@H](CCC(=O)O)C(=O)N[C@@H](Cc1ccccc1)C(=O)N[C@@H](CCCNC(=N)N)C(=O)N[C@@H](Cc1cnc[nH]1)C(N)=O)C(C)C (H-ISEVNLMAEFRH-NH2),Active,0.622 h,,,,
CC[C@H](C)[C@H](N)C(=O)N[C@@H](CO)C(=O)N[C@H](C(=O)N[C@H](C(=O)N[C@@H](CC(N)=O)C(=O)N[C@@H](CC(C)C)C(=O)N[C@@H](CC(=O)O)C(=O)N[C@@H](C)C(=O)N[C@@H](CCC(=O)O)C(=O)N[C@@H](Cc1ccccc1)C(=O)N[C@@H](CCCNC(=N)N)C(=O)N[C@@H](Cc1cnc[nH]1)C(N)=O)C(C)C)c1ccccc1 (H-IS[Phg]VNLDAEFRH-NH2),Active,0.582 h,,,,
CC[C@H](C)[C@H](N)C(=O)N[C@@H](CCCCN)C(=O)N[C@H](C(=O)N[C@@H](CCC(=O)O)C(=O)N[C@@H](CCC(=O)O)C(=O)N[C@H](C(=O)N[C@@H](CO)C(=O)N[C@@H](CCC(=O)O)C(=O)N[C@H](C(=O)N[C@@H](CC(N)=O)C(=O)N[C@@H](CC(C)C)C(=O)N[C@@H](CC(=O)O)C(=O)N[C@@H](C)C(=O)N[C@@H](CCC(=O)O)C(=O)N[C@@H](Cc1ccccc1)C(=O)N[C@@H](CCCNC(=N)N)C(=O)N[C@@H](Cc1cnc[nH]1)C(=O)N[C@@H](CC(=O)O)C(=O)N[C@@H](CO)C(=O)NCC(N)=O)C(C)C)[C@@H](C)CC)[C@@H](C)O,,0.297 h,0.082 h,0.289 h,,20%
CC[C@H](NC(=O)[C@H](CC(N)=O)NC(=O)[C@@H](NC(=O)[C@H](CCC(=O)O)NC(=O)[C@H](CO)NC(=O)[C@@H](N)[C@@H](C)CC)C(C)C)C(=O)N[C@@H](CC(=O)O)C(=O)N[C@@H](C)C(=O)N[C@@H](CCC(=O)O)C(=O)N[C@@H](Cc1ccccc1)C(=O)N[C@@H](CCCNC(=N)N)C(=O)N[C@@H](Cc1cnc[nH]1)C(N)=O (H-ISEVN[Abu]DAEFRH-NH2),Active,0.409 h,0.217 h,,,
CC[C@H](C)[C@H](N)C(=O)N[C@@H](CO)C(=O)N[C@@H](CCC(=O)O)C(=O)N[C@H](C(=O)N[C@@H](CCSC)C(=O)N[C@@H](CC(C)C)C(=O)N[C@@H](CC(=O)O)C(=O)N[C@@H](C)C(=O)N[C@@H](CCC(=O)O)C(=O)N[C@@H](Cc1ccccc1)C(=O)N[C@@H](CCCNC(=N)N)C(=O)N[C@@H](Cc1cnc[nH]1)C(N)=O)C(C)C (H-ISEVMLDAEFRH-NH2),Active,0.521 h,,,,
